From publication PMC4827469 (ACS Central Science, 2015)
Like-named read-outs stand apart in the source and are kept apart here.

Tests used:
HepG2 [1] = assay: in vitro cytotoxicity assay; type: cell-based; conditions: Homo sapiens, HepG2, 72 h, read-out: IC50 (72 h)
Procedure, shortened: (§1)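 Cells grown in medium with 10% FBS and exposed to test compound for 72 h. Viability read by MTS or MTT stain, and IC50 derived from the readings.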

PANC-1 [2] = assay: in vitro cytotoxicity assay; type: cell-based; conditions: Homo sapiens, PANC-1, 48 h
AsPC-1 [3] = assay: in vitro cytotoxicity assay; type: cell-based; conditions: Homo sapiens, ASPC1, 48 h
A549 [4] = assay: in vitro cytotoxicity assay; type: cell-based, human
H441 [5] = assay: in vitro cytotoxicity assay; type: cell-based; conditions: Homo sapiens, NCI-H441, 72 h, read-out: IC50 (72 h)
Procedure, shortened: as §1

[6] = test system: panel of human tumor cell lines; assay: panel of human tumor cell lines in vitro; type: cell-based
Procedure, shortened: as §1

[7] = metabolite identification/biotransformation, human liver microsomes; type: in vitro ADME
[8] = metabolite identification/biotransformation, rat liver microsomes; type: in vitro ADME
[9] = metabolite identification/biotransformation, mouse liver microsomes; type: in vitro ADME; conditions: 1 mg/ml protein, 5 µM drug, 1 mM NADPH, 37 °C
[10] = mouse pharmacokinetic study; type: in vivo; conditions: male, Balb/C, whole blood, 50 mg/kg
[11] = test system: Hep 3B HCC tumor xenografts; assay: in vivo antitumor activity, subcutaneous Hep3B HCC xenograft in NSG mice; design: species or system mouse; conditions: female NSG mice, 50 mg/kg ip daily for 14 days
Procedure, shortened: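 Hep 3B hepatocellular carcinoma xenograft in mice, dosed per schedule. Paclitaxel positive control given iv at 24 mg/kg qd×5. Tumor growth inhibition, body weight and signs of toxicity monitored. Error given as SE computed from the average deviation.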

MDA-MB-231 = conditions: read-out: IC50 reported in the lit.; natural product, MDA-MB-231 (CCRC-60425) ref 1; cited from earlier work
LNCaP = conditions: read-out: IC50 reported in the lit.; natural product, LNCaP (CCRC-60088) ref 1; cited from earlier work
PANC-1 [12] = conditions: read-out: IC50 reported in the lit.; PANC-1 (48 h), ATCC, SRB assay ref 2f; cited from earlier work
AsPC-1 [13] = conditions: read-out: IC50 reported in the lit.; AsPC-1 (48 h), ATCC, SRB assay ref 2f; cited from earlier work
A549 [14] = conditions: read-out: IC50 reported in the lit.; A549 (12 h), KMUH ref 2c; cited from earlier work
H441 [15] = conditions: read-out: IC50 reported in the lit.; H441, KMUH ref 2c; cited from earlier work
Hep3B = conditions: 5% FBS, 48 h incubation, SRB stain ref 2a; cited from earlier work
HepG2 [16] = conditions: HepG2, 5% FBS, 48 h incubation, SRB stain ref 2a; cited from earlier work
H838 tumor cell line = H838 tumor cell line ref 23 (Ho et al., Biomed. Pharmacother. 2014); cited from earlier work
Hep 3B tumor model = conditions: initial tumor sizes 50–70 mm^3 ref 2a, 19; cited from earlier work
[17] = test system: A549 subcutaneous xenografts; conditions: NOD/SCID mice, 2 weeks of oral 30 and 60 mg/kg ref 18; cited from earlier work

## COC1=C(OC)[C@H](O)[C@H](C/C=C(\C)CC/C=C(\C)CCC=C(C)C)[C@@H](C)C1=O [Compound 1, Antroquinonol A]
HepG2 [1]
  IC50: > 25 µM
PANC-1 [2]
  IC50: > 25 µM
AsPC-1 [3]
  IC50: > 25 µM
A549 [4]; A549
  fold more potent than previously reported: ~4 fold
A549 [4]; Homo sapiens, A549, 12 h, A549 (12 h) (ATCC), 1 triplicate, 15 duplicate
  IC50: 6.7 ± 2.5 µM
H441 [5]
  IC50: > 25 µM
[6]; cell lines of Table 1 except A549
  fold less cytotoxic than reported for the natural product: 3–70 fold
[6]; panel of Table 1
  cytotoxicity in tumor cell line panel: only micromolar activity
[7]
  biotransformation in liver microsomes: rapidly converted to a major metabolite
[8]
  biotransformation in liver microsomes: rapidly converted to a major metabolite
[9]
  biotransformation in liver microsomes: rapidly converted to a major metabolite
[10]; ip
  AUC(0-t): 2.29 ± 0.142 µM·h
  Cmax: 457 ± 45 nM
  Tmax: 4 ± 3 h
[10]; po
  AUC(0-t): 0.266 ± 0.088 µM·h
  Cmax: 79 ± 52 nM
  Tmax: 2 ± 1 h
[11]
  tolerability: generally well-tolerated with no overt signs of toxicity
  weight loss: ~4%
MDA-MB-231
  IC50: 2600 ± 50 nM
LNCaP
  IC50: 6.1 ± 0.07 µM
PANC-1 [12]
  IC50: 19 µM
AsPC-1 [13]
  IC50: 20 µM
A549 [14]
  IC50: 25 µM
H441 [15]
  IC50: 25 µM
Hep3B
  GI50: > 30 µM
HepG2 [16]
  GI50: 220 nM
H838 tumor cell line
  IC50: ~3000 nM
Hep 3B tumor model
  antitumor activity reported in the literature: statistically significant antitumor activity
[17]
  antitumor effect reported: tumor growth suppression
